ChEMBL document CHEMBL4196046, “Design, synthesis, and structure-activity-relationship of a novel series of CXCR4 antagonists” (Eur J Med Chem, 2018)
Active and inactive are the calls of the source. No cut-off for these calls is given here.

What was measured:
[1] = molecular target: T1, C-X-C chemokine receptor type 4 (Homo sapiens, UniProt P61073); test: Displacement of 12G5-CXCL12 from CXCR4 in human HPBALL cells after 3 hrs by FACS analysis; type: cell-based
[2] = molecular target: T1, C-X-C chemokine receptor type 4; test: Antagonist activity at CXCR4-mediated chemotaxis in human MDA-MB-231 cells assessed as inhibition of CXCL12-induced cell invasion at 100 nM after 24 hrs by crystal violet staining-based microscopic matrigel assay; type: functional
Procedure, shortened: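 MDA-MB-231 cells (1 × 10⁵ cells/well) plus compound (100 nM) in upper chamber of 8-µm-pore Boyden inserts coated with 50mg/L Matrigel; CXCL12 in serum-free medium in lower chamber as chemoattractant. After 24 h, non-invaded cells wiped off; invaded cells fixed in cold methanol, crystal violet stained, counted in 10 random fields (100×). Three independent experiments; t-test vs control.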

[3] = Efflux ratio of apparent permeability across basolateral to apical over apical to basolateral side in human Caco2 cells at 2 uM by LC-MS/MS method; type: ADME, cell-based; details: Caco-2
[4] = Intrinsic clearance in human liver microsomes at 1 uM preincubated for 10 mins followed by NADPH addition measured after 30 to 60 mins by LC-MS/MS method; type: ADME, microsome; details: read-out: CLH
[5] = molecular target: T1, C-X-C chemokine receptor type 4; test: Antagonist activity at CXCR4 in human CD4+ T cells assessed as inhibition of CXCL12-mediated cytosolic calcium level preincubated with compounds followed by CXCL12 stimulation by calcium 4 dye-based FLIPR assay; type: functional, cell-based
[6] = Apparent permeability across apical to basolateral side in human Caco2 cells at 2 uM by LC-MS/MS method; type: ADME, cell-based; details: Caco-2
[7] = Half life in mouse liver microsomes at 1 uM preincubated for 10 mins followed by NADPH addition measured after 30 to 60 mins by LC-MS/MS method; type: ADME, microsome
[8] = Intrinsic clearance in mouse liver microsomes at 1 uM preincubated for 10 mins followed by NADPH addition measured after 30 to 60 mins by LC-MS/MS method; type: ADME, microsome; details: read-out: CLH
[9] = molecular target: Voltage-gated inwardly rectifying potassium channel KCNH2 (Homo sapiens, UniProt Q12809); test: Inhibition of human ERG expressed in CHO cells after 4 mins at -80 mV holding potential by Qpatch assay; type: cell-based
[10] = Half life in human liver microsomes at 1 uM preincubated for 10 mins followed by NADPH addition measured after 30 to 60 mins by LC-MS/MS method; type: ADME, microsome
[11] = tested on: MCF7; test: Antiproliferative activity against human MCF7 cells at 400 nM after 24 to 48 hrs by MTT assay; type: functional, cell-based
Procedure, shortened: (§1)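 Cells seeded at 5 × 10³ cells/well, treated with compound, incubated at 37 °C, 5% CO₂ (48 h in methods; 24 h in figure legend), then 4 h with MTT reagent; formazan dissolved in DMSO, absorbance at 570 nm. Mean±SD of three independent experiments.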

[12] = tested on: MDA-MB-231; test: Antiproliferative activity against human MDA-MB-231 cells at 400 nM after 24 to 48 hrs by MTT assay; type: functional, cell-based; procedure, shortened: as §1
[13] = molecular target: CYP2D6 (Homo sapiens, UniProt P10635); test: Inhibition of CYP2D6 in human liver microsomes at 10 uM using dextromethorphan as substrate preincubated for 10 min followed by NADPH addition measured after 10 mins by LC-MS/MS analysis relative to control; type: ADME; details: probe dextromethorphan
[14] = molecular target: T1, C-X-C chemokine receptor type 4; test: Potency index, ratio of AMD3100 IC50 to compound IC50 for CXCR4 in human CD4+ T cells; type: cell-based
[15] = Antiproliferative activity against HOSEC at 400 nM after 24 to 48 hrs by MTT assay; details: human, 0.4 µM; procedure, shortened: as §1
[16] = molecular target: CYP3A4 (Homo sapiens, UniProt P08684); test: Inhibition of CYP3A4 in human liver microsomes at 10 uM using midazolam as substrate preincubated for 10 min followed by NADPH addition measured after 10 mins by LC-MS/MS analysis relative to control; type: ADME; details: probe midazolam
CYP3A4, sequence (P08684 whole entry): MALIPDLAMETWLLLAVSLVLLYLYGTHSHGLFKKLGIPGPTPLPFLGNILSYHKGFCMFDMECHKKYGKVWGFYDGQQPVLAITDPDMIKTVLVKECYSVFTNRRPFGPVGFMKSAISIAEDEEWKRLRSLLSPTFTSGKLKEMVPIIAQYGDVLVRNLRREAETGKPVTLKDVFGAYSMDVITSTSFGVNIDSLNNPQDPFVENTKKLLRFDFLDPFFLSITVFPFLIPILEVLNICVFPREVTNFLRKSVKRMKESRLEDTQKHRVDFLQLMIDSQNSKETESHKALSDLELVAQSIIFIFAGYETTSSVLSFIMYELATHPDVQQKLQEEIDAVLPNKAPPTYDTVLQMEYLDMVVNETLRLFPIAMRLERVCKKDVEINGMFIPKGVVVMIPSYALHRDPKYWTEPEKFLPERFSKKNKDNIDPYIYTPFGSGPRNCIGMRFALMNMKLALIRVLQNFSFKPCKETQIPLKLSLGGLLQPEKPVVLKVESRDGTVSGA

T1 sequence (P61073 whole entry): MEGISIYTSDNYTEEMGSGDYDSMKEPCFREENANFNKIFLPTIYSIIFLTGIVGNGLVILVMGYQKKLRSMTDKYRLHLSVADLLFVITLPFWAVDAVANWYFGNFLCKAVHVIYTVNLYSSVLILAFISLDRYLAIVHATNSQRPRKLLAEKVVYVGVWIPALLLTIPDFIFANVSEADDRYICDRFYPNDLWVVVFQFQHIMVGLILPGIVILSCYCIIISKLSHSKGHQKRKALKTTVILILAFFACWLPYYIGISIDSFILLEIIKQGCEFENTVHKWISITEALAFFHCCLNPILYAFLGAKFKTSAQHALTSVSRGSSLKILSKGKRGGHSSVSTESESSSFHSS
Voltage-gated inwardly rectifying potassium channel KCNH2, sequence (Q12809 whole entry): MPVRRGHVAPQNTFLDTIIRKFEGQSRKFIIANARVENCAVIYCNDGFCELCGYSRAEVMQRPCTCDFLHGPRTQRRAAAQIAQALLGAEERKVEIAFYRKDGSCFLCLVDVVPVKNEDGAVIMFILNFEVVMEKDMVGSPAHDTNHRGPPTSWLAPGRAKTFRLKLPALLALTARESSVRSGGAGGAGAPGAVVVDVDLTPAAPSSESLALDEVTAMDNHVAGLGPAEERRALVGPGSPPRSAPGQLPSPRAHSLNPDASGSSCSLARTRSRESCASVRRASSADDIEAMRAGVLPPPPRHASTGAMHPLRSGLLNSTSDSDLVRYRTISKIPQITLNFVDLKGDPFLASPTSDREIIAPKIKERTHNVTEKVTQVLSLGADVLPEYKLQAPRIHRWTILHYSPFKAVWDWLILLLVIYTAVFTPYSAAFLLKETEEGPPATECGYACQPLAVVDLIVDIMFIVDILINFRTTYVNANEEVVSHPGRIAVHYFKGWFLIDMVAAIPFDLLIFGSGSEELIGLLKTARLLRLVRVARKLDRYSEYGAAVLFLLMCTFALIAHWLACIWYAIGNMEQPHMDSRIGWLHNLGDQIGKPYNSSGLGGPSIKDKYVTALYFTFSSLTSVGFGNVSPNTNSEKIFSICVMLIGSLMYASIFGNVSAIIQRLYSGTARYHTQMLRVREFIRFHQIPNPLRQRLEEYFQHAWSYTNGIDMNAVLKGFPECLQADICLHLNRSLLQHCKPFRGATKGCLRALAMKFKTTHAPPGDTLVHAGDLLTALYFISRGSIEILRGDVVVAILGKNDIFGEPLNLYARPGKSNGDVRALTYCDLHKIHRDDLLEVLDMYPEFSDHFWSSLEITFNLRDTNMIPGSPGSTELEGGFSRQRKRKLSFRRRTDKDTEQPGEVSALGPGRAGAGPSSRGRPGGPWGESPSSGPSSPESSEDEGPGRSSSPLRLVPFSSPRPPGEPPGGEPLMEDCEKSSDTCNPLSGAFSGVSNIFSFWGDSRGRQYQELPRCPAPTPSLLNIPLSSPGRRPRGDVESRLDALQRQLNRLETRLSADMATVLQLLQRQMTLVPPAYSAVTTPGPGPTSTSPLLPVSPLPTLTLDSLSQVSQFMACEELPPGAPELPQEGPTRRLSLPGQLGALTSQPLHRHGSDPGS
CYP2D6, sequence (P10635 whole entry): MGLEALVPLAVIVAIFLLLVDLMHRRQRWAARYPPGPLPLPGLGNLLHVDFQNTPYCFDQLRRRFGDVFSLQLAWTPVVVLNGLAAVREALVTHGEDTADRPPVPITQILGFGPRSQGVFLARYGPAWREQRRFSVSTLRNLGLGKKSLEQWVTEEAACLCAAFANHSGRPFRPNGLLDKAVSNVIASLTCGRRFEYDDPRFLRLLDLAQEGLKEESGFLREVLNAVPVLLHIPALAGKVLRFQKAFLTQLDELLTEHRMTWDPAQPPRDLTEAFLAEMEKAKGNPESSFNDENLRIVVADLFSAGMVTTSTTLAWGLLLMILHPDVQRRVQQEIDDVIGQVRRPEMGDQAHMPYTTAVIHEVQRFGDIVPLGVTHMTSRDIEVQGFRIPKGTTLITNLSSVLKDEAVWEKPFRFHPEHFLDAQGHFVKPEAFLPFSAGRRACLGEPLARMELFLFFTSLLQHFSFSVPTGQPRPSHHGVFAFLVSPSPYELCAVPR

SMILES	IC50 [1] [nM]	also measured
CN1CCCN(c2cc(CN(C)C3CCCc4cccnc43)ncn2)CC1 (stereo unspecified)	170	–
CC(C)N1CCN(c2cc(CN(C)C3CCCc4cccnc43)ncn2)CC1 (stereo unspecified)	210	–
CCN1CCN(c2cc(CN(C)C3CCCc4cccnc43)ncn2)CC1 (stereo unspecified)	320	–
CN(C)c1cc(CN(C)C2CCCc3cccnc32)ncn1 (stereo unspecified)	> 10000	–
CN(C)CCN(C)c1cc(CN(C)C2CCCc3cccnc32)ncn1 (stereo unspecified)	1020	–
CN1CCN(c2nccc(CN(C)C3CCCc4cccnc43)n2)CC1 (stereo unspecified)	> 10000	–
CN(Cc1cc(N2CCN(CC3CC3)CC2)ncn1)C1CCCc2cccnc21 (stereo unspecified)	1050	–
CN1CCN(c2ccnc(CN(C)C3CCCc4cccnc43)c2)CC1 (stereo unspecified)	200	–
CN(Cc1ccncn1)C1CCCc2cccnc21 (stereo unspecified)	> 10000	–
c1cc(CN2CCCNCCNCCCNCC2)ccc1CN1CCCNCCNCCCNCC1	–	inhibition [2]: Active
CN(Cc1cc(N2CCN(CCO)CC2)ncn1)C1CCCc2cccnc21 (stereo unspecified)	290	–
CN1CCN(c2cc(CN(C)[C@H]3CCCc4cccnc43)ncn2)CC1	88	efflux ratio at 2 µM [3]: 1.5; CLint scaled at 1 µM [4]: 226 mL/min/kg; IC50 [5]: 0.73 nM; Papp A→B at 2 µM [6]: 15 ×10⁻⁶ cm/s; half-life at 1 µM [7]: 1.4 min; CLint scaled at 1 µM [8]: 3860 mL/min/kg; IC50 [9]: > 30000 nM; half-life at 1 µM [10]: 7.7 min
CN1CCN(c2cc(CN(C)[C@@H]3CCCc4cccnc43)ncn2)CC1	1300	IC50 [5]: 68 nM
CN1CCN(c2cc(CN(CCCCNC(=O)OC(C)(C)C)C3CCCc4cccnc43)ncn2)CC1 (stereo unspecified)	18	–
CN1CCN(c2cc(CN(C)C3CCCc4cccnc43)ccn2)CC1 (stereo unspecified)	> 10000	–
CN1CCN(c2cc(CN(C)C3CCCc4cccnc43)ncn2)CC1.Cl (stereo unspecified)	54	Activity [11]: inactive; IC50 [5]: 2.3 nM; inhibition [2]: Active; Activity [12]: inactive; inhibition at 10 min, 10 µM [13]: 3%; Ratio IC50 [14]: 8; Activity [15]: Non-Toxic; inhibition at 10 min, 10 µM [16]: 9%
CN(C)C1CCN(c2cc(CN(C)C3CCCc4cccnc43)ncn2)CC1 (stereo unspecified)	630	–
CN1CCN(c2ccnc(CN(C)C3CCCc4cccnc43)n2)CC1 (stereo unspecified)	180	–
CN(Cc1cc(N2CCN(C(=O)OC(C)(C)C)CC2)ncn1)C1CCCc2cccnc21 (stereo unspecified)	> 10000	–
CN(C)C1CCN(c2cc(CN(C)C3CCCc4cccnc43)ncn2)C1 (stereo unspecified)	150	–
CN1CCN(c2cccc(CN(C)C3CCCc4cccnc43)n2)CC1 (stereo unspecified)	> 10000	–
CN(Cc1cc(N2CCNCC2)ncn1)C1CCCc2cccnc21 (stereo unspecified)	2600	–
CN(Cc1cc(NCCN2CCOCC2)ncn1)C1CCCc2cccnc21 (stereo unspecified)	640	–
CN1CCN(c2cc(CN(CCCCN)C3CCCc4cccnc43)ncn2)CC1 (stereo unspecified)	18	–
